What all share (assay): fluorescence-binding assay
One assay deals with T1, JHAMT1 (Bombyx mori, UniProt Q767F1).
T1 sequence (Q767F1 1-278): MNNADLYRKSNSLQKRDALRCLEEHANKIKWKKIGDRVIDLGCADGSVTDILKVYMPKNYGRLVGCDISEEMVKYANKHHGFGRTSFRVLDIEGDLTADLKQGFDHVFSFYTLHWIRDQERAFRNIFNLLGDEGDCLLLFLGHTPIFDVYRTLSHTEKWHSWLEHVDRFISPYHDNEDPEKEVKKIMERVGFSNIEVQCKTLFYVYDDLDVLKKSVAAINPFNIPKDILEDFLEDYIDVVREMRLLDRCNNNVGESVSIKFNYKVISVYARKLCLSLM
The procedure, abridged:
(§1)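 Intrinsic tryptophan fluorescence quenching used 2 μM recombinant B. mori JHAMT (wild type or point mutant) in 20 mM Tris-HCl pH 8.0, 200 mM NaCl, equilibrated 2 min at 25 °C. Ligand was titrated at final 0–1.5 mM SAM (cofactor binding) or 0–0.1 mM FA (substrate binding). Excitation was 280 nm with emission recorded 300–450 nm. Kd was fitted from quenching data as mean ± s.d. of n = 3.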

The target of another assay is T2, JHAMT1-D^91A (Bombyx mori, UniProt Q767F1, D91A).
T2 sequence (Q767F1 1-278 D91A): T1 sequence (Q767F1 1-278) with D91A
An outline of the steps: as §1

Another assay concerns the target T3, JHAMT1-T^112A (Bombyx mori, UniProt Q767F1, T112A).
T3 sequence (Q767F1 1-278 T112A): T1 sequence (Q767F1 1-278) with T112A
The procedure, abridged: as §1

A further assay has as its target T4, JHAMT2 (Bombyx mori, UniProt A0A8M0FGR8).
T4 sequence (A0A8M0FGR8 1-267): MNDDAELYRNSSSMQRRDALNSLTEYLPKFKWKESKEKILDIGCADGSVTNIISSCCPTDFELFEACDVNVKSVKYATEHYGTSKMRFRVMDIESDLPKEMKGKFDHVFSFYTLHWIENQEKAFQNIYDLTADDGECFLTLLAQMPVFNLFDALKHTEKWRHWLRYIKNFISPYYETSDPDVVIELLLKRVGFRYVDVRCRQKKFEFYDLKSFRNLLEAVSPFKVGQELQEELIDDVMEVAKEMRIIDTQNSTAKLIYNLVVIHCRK
An outline of the steps: as §1

The target in a further assay is T5, JHAMT2-D^92A (Bombyx mori, UniProt A0A8M0FGR8, D92A).
T5 sequence (A0A8M0FGR8 1-267 D92A): T4 sequence (A0A8M0FGR8 1-267) with D92A
The procedure, abridged: as §1

In a further assay the target is T6, JHAMT2-T^113A (Bombyx mori, UniProt A0A8M0FGR8, T113A).
T6 sequence (A0A8M0FGR8 1-267 T113A): T4 sequence (A0A8M0FGR8 1-267) with T113A
An outline of the steps:
as §1

Substitutions are numbered along the chain they refer to.

As a reminder, the Kd is the equilibrium constant for the complex coming apart. High values mean a looser complex, low ones a tighter complex. For the compound `C[S+](CC[C@H](N)C(=O)[O-])C[C@H]1O[C@@H](n2cnc3c(N)ncnc32)[C@H](O)[C@@H]1O` (stereo partly drawn) [SAM, S-adenosyl-L-methionine], the Kd on JHAMT1 amounted to 38.7 ± 3.42 µM; on JHAMT1-D^91A, 229 ± 18.1 µM; at JHAMT1-T^112A it was 191 ± 12.7 µM; on JHAMT2, 42.6 ± 5.83 µM; on JHAMT2-D^92A, 261 ± 18.1 µM; at JHAMT2-T^113A it was 144 ± 9.91 µM.

Source of the values: paper PMC8526772 (The Journal of Biological Chemistry, 2021).
